Data reported in ChEMBL document CHEMBL3856288, “Amidate Prodrugs of Deoxythreosyl Nucleoside Phosphonates as Dual Inhibitors of HIV and HBV Replication” (J Med Chem, 2016).

Experiments:
[1] = Drug level in acetone-d6/pH 7.6 Trizma buffer treated with 1'alpha-(Adenin-9-yl)-2'-deoxy-3'-O-{[N-(diisoamyl-L-aspartate)](phenoxy)methylphosphonoamidate}-L-threose assessed as baker's yeast carboxypeptidase Y-mediated compound formation at 1 mg after 3 hrs by RP-HPLC/mass spectra analysis; format: ADME; settings: saccharomyces cerevisiae, in vitro, pH 7.6, 3 h
[2] = test system: Human immunodeficiency virus 1; experiment: Antiviral activity against HIV1 3B infected in human MT4 cells assessed as protection against virus-induced cytopathic effect after 5 days by MTT assay; format: functional, cell-based; settings: Human immunodeficiency virus 1, 3B, MT4, 120 h
[3] = Antiviral activity against HIV2 ROD infected in human MT4 cells assessed as protection against virus-induced cytopathic effect after 5 days by MTT assay; format: functional, cell-based, Human immunodeficiency virus type 2 (ISOLATE ROD); settings: Human immunodeficiency virus 2, MT4, 120 h
[4] = Cytotoxicity against human MT4 cells assessed as decrease in cell viability after 5 days by MTT assay; format: toxicity, cell-based
Hepatitis B virus [5] = experiment: Antiviral activity against HBV ayw1 infected in human HepG2(2.2.15) cells assessed as reduction in viral replication by measuring extracellular viral DNA copy number after 6 days by real-time qPCR method; format: functional, cell-based; settings: ayw1, HepG2 2.2.15, 144 h
Summary of the method: (§1)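 HepG2 2.2.15 cells (stable line carrying two copies of the HBV ayw1 genome) were seeded at 1.5 × 10^4 cells/well in DMEM with 2% FBS and G418. After 16−24 h, compound was added in triplicate, and medium plus compound was renewed on day 3. On day 6, supernatant was Pronase-treated and extracellular HBV DNA was quantified by TaqMan qPCR against an HBV DNA standard curve to give EC50/EC90. Cell viability was read by MTS uptake to give CC50.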

[6] = Cytotoxicity against human HepG2(2.2.15) cells assessed as reduction in cell viability by MTS assay; format: toxicity, cell-based; summary of the method: as §1
[7] = Drug level in pH 8 phosphate buffer treated with 1'alpha-(Adenin-9-yl)-2'-deoxy-3'-O-{[N-(diisoamyl-L-aspartate)](phenoxy)methylphosphonoamidate}-L-threose at 2 mg measured every 30 mins for 14 hrs by RP-HPLC/mass spectra analysis
[8] = Selectivity index, ratio of CC50 for human MT4 cells to EC50 for HIV1 3B infected in human MT4 cells; format: toxicity, cell-based; settings: read-out: Ratio CC50/EC50
[9] = Selectivity index, ratio of CC50 for human MT4 cells to EC50 for HIV2 ROD infected in human MT4 cells; format: toxicity, cell-based; settings: read-out: Ratio CC50/EC50
[10] = Selectivity ratio of CC50 for human HepG2(2.2.15) cells to EC50 for reduction in HBV ayw1 extracellular DNA copy number; settings: read-out: Ratio CC50/EC50
Summary of the method: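 HepG2 2.2.15 cells (two HBV ayw1 genome copies), 1.5 × 10^4 cells/well in DMEM with 2% FBS and G418; compound dosed in triplicate and medium renewed on day 3. On day 6, Pronase-treated supernatant HBV DNA measured by TaqMan qPCR against a standard curve, giving EC50. MTS uptake gave CC50, and the ratio was calculated from these.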

Hepatitis B virus [11] = experiment: Antiviral activity against HBV ayw1 infected in human HepG2(2.2.15) cells assessed as reduction in viral replication by measuring intracellular viral DNA copy number after 6 days by real-time qPCR method; format: functional, cell-based; settings: ayw1, HepG2 2.2.15, 144 h
Summary of the method: (§2)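 The protocol was the same as the primary HepG2 2.2.15 assay (triplicate dosing, medium plus compound renewed on day 3, 6-day course). At the end, total intracellular DNA was isolated from the cells and HBV DNA copy number was measured by TaqMan qPCR to give EC50/EC90. CC50 came from MTS viability, and SI was taken as CC50/EC50.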

[12] = Selectivity ratio of CC50 for human HepG2(2.2.15) cells to EC50 for reduction in HBV ayw1 intracellular DNA copy number; format: ADME, cell-based; settings: read-out: Ratio CC50/EC50; summary of the method: as §2
[13] = Half life in human liver S9 fraction at 100 uM by HPLC-UV method; format: ADME, subcellular
Summary of the method: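 Incubation started by adding human liver S9 fraction (4 mg/mL) at 37 °C; aliquots at 0, 10, 20, 30, 60 min quenched in acetonitrile, centrifuged, supernatant analysed by C18 HPLC with UV at 260 nm; parent peak area versus time 0 gave percent remaining and half-life.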

[14] = Half life in human liver microsomes at 0.1 uM in presence of NADPH-regenerating system by HPLC MS/MS method; format: ADME
Summary of the method: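 Pooled liver microsomes preincubated 10 min at 37 °C with NADPH-regenerating system (1 mM NADP, 5 mM G6P, 1 U/mL G6PDHase) in phosphate buffer pH 7.4, 3 mM MgCl2, 1 mM EDTA; compound added at 0.1 μM final; samples at 0, 15, 30, 45, 60 min quenched in acetonitrile/methanol, analysed by HPLC MS/MS.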

Row | SMILES | Drug metabolism [1] | EC50 [2] [µM] | EC50 [3] [µM] | CC50 at 120 h [4] [µM] | EC50 (Hepatitis B virus [5]) [µM] | EC90 (Hepatitis B virus [5]) [µM] | CC50 [6] [µM] | Drug metabolism [7] | selectivity ratio [8] | selectivity ratio [9] | selectivity ratio [10] | EC50 (Hepatitis B virus [11]) [µM] | EC90 (Hepatitis B virus [11]) [µM] | selectivity ratio [12] | half-life at 100 µM [13] [min] | half-life at 0.1 µM [14] [min]
1 | CC(C)CCOC(=O)C[C@H](NP(=O)(O)CO[C@H]1CO[C@@H](n2cnc3c(N)ncnc32)C1)C(=O)O | Metabolite_Detected |  |  |  |  |  |  |  |  |  |  |  |  |  |  | 
2 | Nc1nc2c(ncn2[C@H]2C[C@@H](OCP(=O)(O)O)CO2)c(=O)[nH]1 |  | > 302 | > 302 | > 302 | > 100 | > 100 | > 100 |  |  |  |  |  |  |  |  | 
3 | CC(C)CCOC(=O)C[C@H](NP(=O)(O)CO[C@H]1CO[C@@H](n2cnc3c(N)ncnc32)C1)C(=O)OCCC(C)C |  |  |  |  |  |  |  | Metabolite detected |  |  |  |  |  |  |  | 
4 | Nc1ccn([C@H]2C[C@@H](OCP(=O)(O)O)CO2)c(=O)n1 |  | > 343 | > 343 | > 343 | > 100 | > 100 | > 100 |  |  |  |  |  |  |  |  | 
5 | CCCOC(=O)[C@H](Cc1ccccc1)NP(=O)(CO[C@H]1CO[C@@H](n2cnc3c(N)ncnc32)C1)N[C@@H](Cc1ccccc1)C(=O)OCCC |  | 0.0033 | 0.002 | 1.12 | 0.01 | 4.2 | > 10 |  | 347 | 570 | > 1000 | 0.03 | 6.37 | > 3330 | < 10 | 7
6 | Nc1ccn([C@@H]2CS[C@H](CO)O2)c(=O)n1 [LAMIVUDINE] |  |  |  | > 87.2 | 0.01 | > 2 | > 2 |  | > 39 | > 10 | > 200 | < 0.01 | > 2 | > 254 |  | 
7 | Cc1cn([C@H]2C[C@@H](OCP(=O)(N[C@@H](CC(=O)OCCC(C)C)C(=O)OCCC(C)C)Oc3ccccc3)CO2)c(=O)[nH]c1=O (some centres undefined) |  | 0.0173 | 0.011 | 42.2 | 0.25 | > 100 | 34 |  | 2350 | 3860 | 136 |  |  |  |  | 
8 | Nc1ncnc2c1ncn2[C@@H]1OC[C@H](OCP(=O)(O)O)[C@H]1F |  | ≥ 222 | ≥ 214 | 262 | 79.6 | > 100 | > 100 |  |  |  |  |  |  |  |  | 
9 | CC(C)OC(=O)[C@H](C)NP(=O)(CO[C@H]1CO[C@@H](n2cnc3c(=O)[nH]c(N)nc32)C1)Oc1ccccc1 (some centres undefined) |  | > 112 | > 112 | ≥ 112 | > 100 | > 100 | > 100 |  |  |  |  |  |  |  |  | 
10 | CCCOC(=O)[C@H](Cc1ccccc1)NP(=O)(CO[C@H]1CO[C@@H](n2cnc3c(=O)[nH]c(N)nc32)C1)N[C@@H](Cc1ccccc1)C(=O)OCCC |  | > 62 | > 62 | > 62 | > 100 |  | > 100 |  |  |  |  |  |  |  |  | 
